Results taken from ChEMBL document CHEMBL1127669, “Conformationally constrained peptides and semipeptides derived from RGD as potent inhibitors of the platelet fibrinogen receptor and platelet aggregation” (J Med Chem, 1994).
Positions of bridges follow the written chain, without caps; N, C: chain ends. Non-standard residues stand in square brackets, D forms with d. Residues, ends and D or L forms follow the SMILES beside them. *: point of attachment. NMeR = CN[C@@H](CCCNC(=N)N)C(=O)O; Pen = CC(C)(S)[C@H](N)C(=O)O; Pentanoyl = CCCCC(=O)*; Bz = O=C(c1ccccc1)*; X3 = CC(S)C(=O)*

Key:
[1] = target: T1, Integrin alpha-IIb/beta-3 (Homo sapiens, UniProt P05106+P08514); assay: Inhibition of [3H]-SKF- 107260 binding to purified GPIIb/IIIa from human platelets reconstituted in liposomes
Procedure, shortened: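 Competition binding on filter wells precoated with 10 µg/mL polylysine. Reaction started with 0.5 µg lectin-purified receptor, incubated 1 h at room temperature, filtered, washed in ice-cold buffer, scintillation counted. IC50 from nonlinear least-squares fit; Ki by Cheng–Prusoff. Mean of quadruplicates, single experiment.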

[2] = species: Canis familiaris; assay: Inhibition of platelet aggregation in canine platelet rich plasma induced by ADP; type: functional, Canis lupus familiaris; details: Canis lupus familiaris, Plasma
Procedure, shortened: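 Citrated canine PRP aggregation read optically by light transmittance. Peptide stock was 12 mM in 0.2 M acetic acid. Final 200 µM peptide and 10 µM ADP, pH 7.7, after 5-min preincubation with peptide.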

[3] = target: T1, Integrin alpha-IIb/beta-3; assay: Tested for inhibition of fibrinogen binding to purified GPIIb/IIIa isolated from human platelets and reconstituted in liposomes
Procedure, shortened: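 Displacement of [¹²⁵I]fibrinogen from purified human platelet GPIIb/IIIa incorporated into phospholipid vesicles. Values without statistical limits come from a single determination.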

T1 sequence (P05106 27-788 limits assumed): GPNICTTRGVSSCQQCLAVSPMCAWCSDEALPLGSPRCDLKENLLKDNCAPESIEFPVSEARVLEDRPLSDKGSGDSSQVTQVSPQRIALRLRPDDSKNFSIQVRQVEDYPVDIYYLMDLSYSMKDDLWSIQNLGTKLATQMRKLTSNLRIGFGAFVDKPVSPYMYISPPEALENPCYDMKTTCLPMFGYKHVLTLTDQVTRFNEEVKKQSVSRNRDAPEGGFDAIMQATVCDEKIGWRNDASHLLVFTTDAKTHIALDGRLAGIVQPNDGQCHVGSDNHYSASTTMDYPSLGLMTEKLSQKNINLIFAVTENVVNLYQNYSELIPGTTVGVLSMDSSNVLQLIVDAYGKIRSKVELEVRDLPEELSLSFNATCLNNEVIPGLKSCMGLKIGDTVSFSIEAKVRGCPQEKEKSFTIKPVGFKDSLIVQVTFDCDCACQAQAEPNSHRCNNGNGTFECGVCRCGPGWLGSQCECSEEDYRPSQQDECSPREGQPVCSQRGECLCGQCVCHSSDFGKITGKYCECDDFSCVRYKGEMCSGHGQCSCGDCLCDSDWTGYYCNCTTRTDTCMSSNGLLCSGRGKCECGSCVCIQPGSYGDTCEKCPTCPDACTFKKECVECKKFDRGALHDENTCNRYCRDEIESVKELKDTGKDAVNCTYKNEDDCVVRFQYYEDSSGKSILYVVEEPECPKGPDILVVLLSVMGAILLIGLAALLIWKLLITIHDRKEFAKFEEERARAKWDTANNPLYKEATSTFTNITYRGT
T1 sequence (P08514 32-887 limits assumed): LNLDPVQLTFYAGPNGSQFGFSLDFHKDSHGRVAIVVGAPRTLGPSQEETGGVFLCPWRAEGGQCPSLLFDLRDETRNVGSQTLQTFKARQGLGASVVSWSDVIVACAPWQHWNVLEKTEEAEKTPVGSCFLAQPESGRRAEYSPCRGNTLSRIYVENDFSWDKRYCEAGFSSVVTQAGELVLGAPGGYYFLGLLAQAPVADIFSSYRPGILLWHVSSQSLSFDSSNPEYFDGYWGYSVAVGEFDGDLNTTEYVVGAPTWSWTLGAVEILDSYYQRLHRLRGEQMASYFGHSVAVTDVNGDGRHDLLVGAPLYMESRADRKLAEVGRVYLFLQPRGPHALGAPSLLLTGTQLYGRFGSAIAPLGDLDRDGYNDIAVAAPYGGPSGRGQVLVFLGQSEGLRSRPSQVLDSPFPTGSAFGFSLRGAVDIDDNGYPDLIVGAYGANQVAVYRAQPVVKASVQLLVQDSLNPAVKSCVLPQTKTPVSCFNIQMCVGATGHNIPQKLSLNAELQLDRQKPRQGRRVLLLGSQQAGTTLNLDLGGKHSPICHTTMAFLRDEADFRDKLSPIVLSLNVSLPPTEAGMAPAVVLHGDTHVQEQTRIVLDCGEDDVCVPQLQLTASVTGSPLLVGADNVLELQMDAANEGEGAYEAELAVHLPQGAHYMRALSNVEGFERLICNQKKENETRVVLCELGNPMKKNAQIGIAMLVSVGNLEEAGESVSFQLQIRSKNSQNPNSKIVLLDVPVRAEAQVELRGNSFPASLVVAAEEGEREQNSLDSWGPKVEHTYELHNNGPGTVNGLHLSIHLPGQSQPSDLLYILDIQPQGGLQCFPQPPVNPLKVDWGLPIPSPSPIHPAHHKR
T1 sequence (P08514 891-1039 limits assumed): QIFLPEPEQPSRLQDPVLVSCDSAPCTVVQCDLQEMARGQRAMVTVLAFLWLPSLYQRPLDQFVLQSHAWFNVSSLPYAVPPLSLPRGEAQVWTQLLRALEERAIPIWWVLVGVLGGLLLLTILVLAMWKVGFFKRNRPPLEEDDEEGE

SMILES	Ki [1] [nM]	IC50 [2] [nM]	Ki [3] [nM]
CC(=O)N[C@H]1CSSC(C)(C)[C@@H](C(N)=O)NC(=O)[C@H](CC(=O)O)NC(=O)CNC(=O)[C@H](CCCN=C(N)N)N(C)C1=O	102	360	
CCCCC(=O)N[C@H]1CSSC(C)(C)[C@@H](C(N)=O)NC(=O)[C@H](CC(=O)O)NC(=O)CNC(=O)[C@H](CCCN=C(N)N)N(C)C1=O (Pentanoyl-C[NMeR]GD[Pen]-NH2; disulfide 1-5)		250	26
CC(S)C(=O)N[C@H]1CSSC(C)(C)[C@@H](C(N)=O)NC(=O)[C@H](CC(=O)O)NC(=O)CNC(=O)[C@H](CCCN=C(N)N)N(C)C1=O (some centres undefined) (X3-C[NMeR]GD[Pen]-NH2; disulfide 1-5)		340	24.3
N=C(N)NCCC[C@@H]1NC(=O)c2ccccc2SSc2ccccc2NC(=O)[C@H](CC(=O)O)NC(=O)CNC1=O (single isomer, unassigned)		290	27
CN1C(=O)[C@@H](NC(=O)c2ccccc2)CSSC(C)(C)[C@@H](C(N)=O)NC(=O)[C@H](CC(=O)O)NC(=O)CNC(=O)[C@@H]1CCCN=C(N)N (Bz-C[NMeR]GD[Pen]-NH2; disulfide 1-5)		200	13.7
CN1C(=O)c2ccccc2SSCCNC(=O)[C@@H](CC(=O)O)NC(=O)CNC(=O)[C@H]1CCCNC(=N)N		236	9.5
CN1CC(=O)N(C)[C@@H](CCCN=C(N)N)C(=O)NCC(=O)N[C@@H](CC(=O)O)C(=O)Nc2ccccc2SSc2ccccc2C1=O		102	24.5
